Experimental data: ChEMBL document CHEMBL4725241, “Discovery of BMS-986235/LAR-1219: A Potent Formyl Peptide Receptor 2 (FPR2) Selective Agonist for the Prevention of Heart Failure” (J Med Chem, 2020)
Calls of active or inactive are those of the source. The rule behind the calls is not given here.

Experiments:
[1] = target: T1, N-formyl peptide receptor 2 (Homo sapiens, UniProt P25090); assay: Agonist activity at human FPR2 expressed in HEK 293 cells co-expressing Galpha15 measured every 1.5 sec for 80 sec by Fluo-4 NW staining based scanning fluorometric method; format: cell-based, HEK293
T1 sequence (P25090 whole entry): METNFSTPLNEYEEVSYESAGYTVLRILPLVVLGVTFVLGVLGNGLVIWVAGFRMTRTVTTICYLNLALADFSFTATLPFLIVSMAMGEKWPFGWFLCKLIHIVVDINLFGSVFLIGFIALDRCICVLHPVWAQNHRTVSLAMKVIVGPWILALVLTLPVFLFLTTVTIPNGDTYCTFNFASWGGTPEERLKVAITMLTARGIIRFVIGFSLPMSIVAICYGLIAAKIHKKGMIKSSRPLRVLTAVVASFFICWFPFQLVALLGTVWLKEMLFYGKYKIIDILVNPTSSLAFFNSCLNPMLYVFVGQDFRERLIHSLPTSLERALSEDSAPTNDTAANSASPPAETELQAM
How it was run: (§1)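 HEK293 cells were transiently co-transfected with FPR plus Gα15 (Lipofectamine 2000), then reseeded after 24 h on poly-D-lysine plates and grown one more day. Cells were loaded with Fluo-4 NW for 45 min at 37°C. Compound was added and fluorescence (ex 485/em 525 nm) read for 80 s at 1.5 s intervals. Response = maximal peak minus basal.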

fMet-Leu-Phe receptor = target: T2, fMet-Leu-Phe receptor (Homo sapiens, UniProt P21462); assay: Agonist activity at human FPR1 expressed in HEK 293 cells co-expressing Galpha15 measured every 1.5 sec for 80 sec by Fluo-4 NW staining based scanning fluorometric method; format: cell-based, HEK293
T2 sequence (P21462 whole entry): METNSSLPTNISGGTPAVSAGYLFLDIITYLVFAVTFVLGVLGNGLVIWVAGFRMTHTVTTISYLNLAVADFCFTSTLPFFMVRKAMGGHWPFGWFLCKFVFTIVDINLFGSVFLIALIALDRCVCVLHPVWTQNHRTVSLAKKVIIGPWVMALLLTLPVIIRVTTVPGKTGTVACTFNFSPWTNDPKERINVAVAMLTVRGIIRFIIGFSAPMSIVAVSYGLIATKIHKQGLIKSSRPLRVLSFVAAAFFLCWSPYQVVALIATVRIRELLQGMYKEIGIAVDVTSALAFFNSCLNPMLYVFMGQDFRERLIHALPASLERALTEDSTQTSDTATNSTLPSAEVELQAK

[2] = target: T3, Formyl peptide receptor 2 (Mus musculus, UniProt O88536); assay: Agonist activity at mouse FPR2 expressed in HEK 293 cells co-expressing Galpha15 measured every 1.5 sec for 80 sec by Fluo-4 NW staining based scanning fluorometric method; format: cell-based, HEK293; how it was run: as §1
T3 sequence (O88536 whole entry): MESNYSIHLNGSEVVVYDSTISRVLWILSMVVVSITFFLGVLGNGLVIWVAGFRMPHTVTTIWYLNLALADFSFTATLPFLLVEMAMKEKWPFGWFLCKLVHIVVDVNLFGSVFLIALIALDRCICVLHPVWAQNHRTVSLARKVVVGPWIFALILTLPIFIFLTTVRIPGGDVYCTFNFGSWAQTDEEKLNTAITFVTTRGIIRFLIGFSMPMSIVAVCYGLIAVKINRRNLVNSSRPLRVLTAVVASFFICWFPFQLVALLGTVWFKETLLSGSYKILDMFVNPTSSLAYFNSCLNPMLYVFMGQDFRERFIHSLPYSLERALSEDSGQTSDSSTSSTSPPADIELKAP

[3] = In vivo […] in mouse assessed as reduction in LPS-induced neutrophil infiltration in BALF cells at 1 mg/kg, po relative to control; format: functional
How it was run: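 Mice were given LPS and dosed orally at 1 mg/kg. Neutrophils in BALF were counted, and percent inhibition was calculated.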

Cytochrome P450 3A4 = Cytochrome P450 3A4 (Homo sapiens, UniProt P08684); assay: Inhibition of recombinant human CYP3A4; format: ADME
Mus musculus [4] = assay: Cardioprotective activity in C57BL/6 mouse model of LAD coronary artery ligation-induced myocardial infarction assessed as reduction in LV chamber area at 100 mg/kg, po and measured after 28 days; format: functional, organism-based; details: time 28.0 day
How it was run: (§2)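 Male C57BL/6 mice (10-12 weeks) underwent permanent LAD ligation. Captopril was given in drinking water (~100 mg/kg/day). Endpoints were taken at 28 days post-MI, with histomorphometry of LV cross sections for scar length.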

Mus musculus [5] = assay: Cardioprotective activity in C57BL/6 mouse model of LAD coronary artery ligation-induced myocardial infarction assessed as reduction in heart weight at 100 mg/kg, po and measured after 28 days; format: functional, organism-based; details: time 28.0 day; how it was run: as §2
Mus musculus [6] = assay: Cardioprotective activity in C57BL/6 mouse model of LAD coronary artery ligation-induced myocardial infarction assessed as reduction in scar length at 0.3 mg/kg, po and measured after 28 days relative to control; format: functional, organism-based; details: time 28.0 day
How it was run: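 Male C57BL/6 mice (10-12 weeks) underwent permanent LAD ligation under ketamine/xylazine, with shams having an untightened suture. Compound (0.3 mg/kg/d) or vehicle was given by oral gavage once daily (5 mL/kg) from post-MI day 4 for 24 days. Endpoints were taken at 28 days post-MI; scar length was quantified from LV cross sections.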

Chain of Cytochrome P450 3A4 (P08684 whole entry): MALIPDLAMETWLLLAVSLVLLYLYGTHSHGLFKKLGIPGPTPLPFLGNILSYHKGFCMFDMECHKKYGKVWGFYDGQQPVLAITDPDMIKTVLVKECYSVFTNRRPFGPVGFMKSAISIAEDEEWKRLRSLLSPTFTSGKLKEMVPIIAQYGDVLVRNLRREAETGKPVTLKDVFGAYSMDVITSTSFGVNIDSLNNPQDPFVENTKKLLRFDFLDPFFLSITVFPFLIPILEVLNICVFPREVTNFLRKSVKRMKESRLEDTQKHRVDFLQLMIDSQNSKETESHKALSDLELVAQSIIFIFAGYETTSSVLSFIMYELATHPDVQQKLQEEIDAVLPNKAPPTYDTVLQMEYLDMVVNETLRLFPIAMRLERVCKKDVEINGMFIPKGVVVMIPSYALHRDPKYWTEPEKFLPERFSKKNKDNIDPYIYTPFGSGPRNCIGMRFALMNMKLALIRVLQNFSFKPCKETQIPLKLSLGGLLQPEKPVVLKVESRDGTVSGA

EC50 [1] [nM]	EC50 (fMet-Leu-Phe receptor) [nM]	Compound	also measured
990		COc1ccc(CCNC(=O)Nc2ccc(Cl)cc2)cc1	
	350	COc1cc(F)c([C@@H]2CNC(=O)[C@H]2NC(=O)Nc2ccc(C#N)cc2)c(F)c1	
1.6		COc1ccc([C@@H]2CNC(=O)[C@H]2NC(=O)Nc2ccc(F)cc2)c(C)c1	
4		COc1ccc([C@@H]2CNC(=O)[C@H]2NC(=O)Nc2ccc(F)cc2)c(Cl)c1	
0.085		COc1ccc([C@@H]2CNC(=O)[C@H]2NC(=O)Nc2ccc(F)cc2)cc1	
0.092		COc1ccc([C@@H]2CNC(=O)[C@H]2NC(=O)Nc2ccc(Cl)cc2)cc1	
	17	COc1cc(F)c([C@@H]2CNC(=O)[C@H]2NC(=O)Nc2ccc(F)cc2)cc1F	
	3000	COc1cc(F)c([C@@H]2CNC(=O)[C@H]2NC(=O)Nc2cc3ccccc3s2)c(F)c1	
0.9		COc1ccc([C@@H]2CNC(=O)[C@H]2NC(=O)Nc2ccc(F)cc2)cc1F	
	190	COc1cnc([C@@H]2CNC(=O)[C@H]2NC(=O)Nc2ccc(F)cc2)c(F)c1	
0.087	72	COc1cc(F)c([C@@H]2CNC(=O)[C@H]2NC(=O)Nc2ccc(F)c(O)c2)c(F)c1	
14		CCOc1cc(F)c([C@@H]2CNC(=O)[C@H]2NC(=O)Nc2ccc(F)cc2)c(F)c1	
9.7	40000	N#Cc1cc(F)c([C@@H]2CNC(=O)[C@H]2NC(=O)Nc2ccc(F)cc2)c(F)c1	
	120	COc1cc(F)c([C@@H]2CNC(=O)[C@H]2NC(=O)Nc2ccc(Cl)cc2)c(F)c1	
	1200	COc1cc(F)c([C@@H]2CNC(=O)[C@H]2NC(=O)Nc2ccc(Cl)s2)c(F)c1	EC50 [2]: 1.4 nM; inhibition in vivo at 1 mg/kg [3]: 84%; IC50 (Cytochrome P450 3A4): 5600 nM
0.19	96	COc1cc(F)c([C@@H]2CNC(=O)[C@H]2NC(=O)Nc2ccc(Br)cc2)c(F)c1	
	820	COc1cc(F)c([C@@H]2CNC(=O)[C@H]2NC(=O)Nc2ccc(F)c(F)c2)c(F)c1	EC50 [2]: 8.5 nM; inhibition in vivo at 1 mg/kg [3]: 4.9%; IC50 (Cytochrome P450 3A4): > 20000 nM
2		COc1cc(F)c([C@@H]2CNC(=O)[C@H]2NC(=O)Nc2ccc(C)cc2)c(F)c1	
	1700	COc1cc(F)c([C@@H]2CNC(=O)[C@H]2NC(=O)Nc2cccc(F)c2)c(F)c1	
0.05	40	COc1cc(F)c([C@@H]2CNC(=O)[C@H]2NC(=O)Nc2ccc(Cl)c(O)c2)c(F)c1	
	290	COc1cc(F)c([C@@H]2CNC(=O)[C@H]2NC(=O)Nc2cc(C)ns2)c(F)c1	

EC50 [1] [nM]	EC50 (fMet-Leu-Phe receptor) [nM]	Compound	also measured
1.4		CNc1cc(F)c([C@@H]2CNC(=O)[C@H]2NC(=O)Nc2ccc(F)cc2)c(F)c1	
0.14	280	COc1cc(F)c([C@@H]2CNC(=O)[C@H]2NC(=O)Nc2ccc(F)cc2)c(F)c1	EC50 [2]: 1.5 nM; inhibition in vivo at 1 mg/kg [3]: 97%; IC50 (Cytochrome P450 3A4): > 20000 nM
5.8		CCc1cc(F)c([C@@H]2CNC(=O)[C@H]2NC(=O)Nc2ccc(F)cc2)c(F)c1	
1.9		COc1cc(F)c([C@@H]2CNC(=O)[C@H]2NC(=O)Nc2ncc(Cl)s2)c(F)c1	
0.078	1000	COc1cc(F)c([C@@H]2CNC(=O)[C@H]2NC(=O)Nc2ccc(C)c(O)c2)c(F)c1	EC50 [2]: 0.63 nM; inhibition in vivo at 1 mg/kg [3]: 55%; IC50 (Cytochrome P450 3A4): > 20000 nM
4.5		COc1cc(F)c([C@@H]2CNC(=O)[C@H]2NC(=O)Nc2ccc(Cl)cn2)c(F)c1	
3.1	29	O=C(Nc1ccc(F)cc1)N[C@@H]1C(=O)NC[C@H]1c1ccc(Cl)cc1F	
34		COc1ccc([C@H]2CNC(=O)[C@@H]2NC(=O)Nc2ccc(Cl)cc2)cc1	
43		COc1cc(F)c([C@@H]2CNC(=O)[C@H]2NC(=O)Nc2ccccc2F)c(F)c1	
		C[C@H](CS)C(=O)N1CCC[C@H]1C(=O)O	Activity (Mus musculus [4]): Active; Activity (Mus musculus [5]): Active; Activity (Mus musculus [6]): inactive
0.18		COc1ccc([C@@H]2CNC(=O)[C@H]2NC(=O)Nc2ccc(Cl)cc2)cc1 (racemic)	
> 100	> 10000	COc1ccc([C@@H]2NC(=O)[C@H]2NC(=O)Nc2ccc(Cl)cc2)cc1 (racemic)	
6.8		COc1ccc(CC(CO)NC(=O)Nc2ccc(Cl)cc2)cc1 (racemic)	
31		COc1ccc(CC(NC(=O)Nc2ccc(Cl)cc2)C(=O)O)cc1 (racemic)	
12	> 10000	COc1ccc([C@@H]2NC(=O)[C@@H]2NC(=O)Nc2ccc(Cl)cc2)cc1 (racemic)	
0.11		COc1ccc([C@@H]2CCNC(=O)[C@H]2NC(=O)Nc2ccc(Cl)cc2)cc1 (racemic)	
0.91		COc1ccc([C@@H]2CNC(=O)[C@@H]2NC(=O)Nc2ccc(Cl)cc2)cc1 (racemic)	
3.6	> 10000	COc1ccc(CC(NC(=O)Nc2ccc(Cl)cc2)C(N)=O)cc1 (racemic)	
0.9		COc1ccc(C2CNC(=O)C2NC(=O)Nc2ccc(Cl)cc2)cc1 (single isomer, unassigned; (+))	
4.6		COc1ccc(C2CNC(=O)C2NC(=O)Nc2ccc(Cl)cc2)cc1 (single isomer, unassigned; (-))	

Compound	EC50 [1] [nM]	EC50 (fMet-Leu-Phe receptor) [nM]	also measured
COc1ccc(CC(C)NC(=O)Nc2ccc(Cl)cc2)cc1 (racemic)	23		
